From ChEMBL document CHEMBL1128298, “Synthesis and evaluation of pharmacological and pharmacokinetic properties of monopropyl analogs of 5-, 7-, and 8-[[(trifluoromethyl)sulfonyl]oxy]-2-aminotetralins: central dopamine and serotonin receptor activity” (J Med Chem, 1995)
The source made the active and inactive calls. No cut-off for these calls is given here.

Legend:
D(2) dopamine receptor [1] = target: T1, D(2) dopamine receptor (Homo sapiens, UniProt P14416); assay: In vitro binding affinity towards dopamine D2 receptor by using [3H]U-86170 as radioligand
T1 sequence (P14416 whole entry): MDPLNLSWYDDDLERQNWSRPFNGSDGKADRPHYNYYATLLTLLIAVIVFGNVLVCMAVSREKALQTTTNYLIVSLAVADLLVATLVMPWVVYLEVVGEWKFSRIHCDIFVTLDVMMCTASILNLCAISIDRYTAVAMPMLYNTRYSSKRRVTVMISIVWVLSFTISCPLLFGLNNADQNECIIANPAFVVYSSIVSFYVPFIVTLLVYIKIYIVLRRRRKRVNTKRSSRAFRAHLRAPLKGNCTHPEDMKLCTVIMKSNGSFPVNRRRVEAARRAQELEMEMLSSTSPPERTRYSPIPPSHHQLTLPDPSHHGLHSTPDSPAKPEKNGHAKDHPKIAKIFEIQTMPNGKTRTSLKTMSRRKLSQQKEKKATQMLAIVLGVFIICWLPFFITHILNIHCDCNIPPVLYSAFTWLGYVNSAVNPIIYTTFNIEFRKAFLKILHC
Summary of the method: (§1)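 Radioligand competition binding at cloned mammalian receptors expressed in CHO-K1 cells, 1 h at room temperature, pH 7.4. Ligands: 5-HT1A [3H]-8-OH-DPAT 1 nM in 50 mM Tris/10 mM MgCl2. 5-HT1Dα/β [3H]-5-HT 1.7 nM in Tris/MgCl2/EDTA/0.1% ascorbate. D2 [3H]U86170 1 nM in 20 mM HEPES/10 mM MgSO4. D3 [3H]spiperone 0.5 nM in HEPES/MgCl2/NaCl/EDTA. Filtration and scintillation counting; 11 concentrations in duplicate; IC50 by nonlinear fit converted to Ki via Cheng–Prusoff.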

Rattus norvegicus [2] = assay: (§2) […] decrease in the accumulation of 5-HTP (5-uM/Kg; format: functional, organism-based
D(3) dopamine receptor = D(3) dopamine receptor (Homo sapiens, UniProt P35462); assay: In vitro binding affinity towards Dopamine receptor D3 by using [3H]spiperone as radioligand
D(3) dopamine receptor, sequence (P35462 whole entry): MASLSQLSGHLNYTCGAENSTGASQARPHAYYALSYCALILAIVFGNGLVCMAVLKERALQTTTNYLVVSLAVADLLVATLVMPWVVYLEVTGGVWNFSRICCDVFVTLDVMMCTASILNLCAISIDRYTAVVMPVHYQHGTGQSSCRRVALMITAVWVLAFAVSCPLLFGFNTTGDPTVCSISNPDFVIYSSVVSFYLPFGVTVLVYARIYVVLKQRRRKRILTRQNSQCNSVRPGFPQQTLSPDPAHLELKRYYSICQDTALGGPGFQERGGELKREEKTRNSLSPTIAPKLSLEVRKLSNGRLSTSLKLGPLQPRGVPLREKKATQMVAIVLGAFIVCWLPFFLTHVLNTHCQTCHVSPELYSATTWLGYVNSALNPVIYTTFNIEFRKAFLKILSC
Summary of the method: as §1, with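 “7.4.” for “7.4. Ligands: 5-HT1A [3H]-8-OH-DPAT 1 nM in 50 mM Tris/10 mM MgCl2. 5-HT1Dα/β [3H]-5-HT 1.7 nM in Tris/MgCl2/EDTA/0.1% ascorbate.”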

Rattus norvegicus [3] = assay: […] decrease in the accumulation of DOPA (3,4-dihydroxyphenylalanine) in rat striatal brain;Inactive at 50 uM/Kg; format: functional, organism-based
Summary of the method: (§3)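 Male Sprague-Dawley rats (200–300 g) pretreated with reserpine 5 mg/kg sc 18 h before test drug. Test drug sc 60 min and NSD 1015 30 min before decapitation. DOPA and 5-HTP in limbic, striatal and hemispheral brain areas determined by HPLC with electrochemical detection. ED50 (µmol/kg) is the dose producing half-maximal decrease, from sigmoidal fit to dose–response curves, with 95% confidence limits.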

[4] = target: T2, 5-hydroxytryptamine receptor 1D (Homo sapiens, UniProt P28221); assay: In vitro binding affinity towards 5-HT1D alpha receptor by using [3H]5-HT as radioligand; summary of the method: as §1
T2 sequence (P28221 whole entry): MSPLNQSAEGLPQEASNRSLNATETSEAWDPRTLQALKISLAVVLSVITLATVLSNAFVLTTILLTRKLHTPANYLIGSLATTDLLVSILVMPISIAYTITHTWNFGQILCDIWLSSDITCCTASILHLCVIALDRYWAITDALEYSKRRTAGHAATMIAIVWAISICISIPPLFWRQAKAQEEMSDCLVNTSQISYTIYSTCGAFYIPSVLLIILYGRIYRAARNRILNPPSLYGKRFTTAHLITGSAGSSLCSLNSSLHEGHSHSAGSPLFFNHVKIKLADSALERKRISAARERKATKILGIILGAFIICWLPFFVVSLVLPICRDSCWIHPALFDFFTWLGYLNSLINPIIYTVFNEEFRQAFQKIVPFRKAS

[5] = target: T2, 5-hydroxytryptamine receptor 1D; assay: In vitro binding affinity towards 5-hydroxytryptamine 1D receptor alpha by using [3H]-5-HT as radioligand
Rattus norvegicus [6] = assay: uM/kg; format: functional
Rattus norvegicus [7] = assay: […] decrease in the accumulation of DOPA (3,4-dihydroxyphenylalanine) in rat hemispheral brain;Inactive at 50 uM/Kg; format: functional, organism-based; summary of the method: as §3
Rattus norvegicus [8] = assay: as §2; format: functional, organism-based; remark: listed apart in the source
[9] = target: T3, 5-hydroxytryptamine receptor 1A (Mus musculus, UniProt Q64264); assay: In vitro binding affinity towards 5-hydroxytryptamine 1A receptor by using [3H]-8-OH-DPAT as radioligand; summary of the method: as §1
T3 sequence (Q64264 whole entry): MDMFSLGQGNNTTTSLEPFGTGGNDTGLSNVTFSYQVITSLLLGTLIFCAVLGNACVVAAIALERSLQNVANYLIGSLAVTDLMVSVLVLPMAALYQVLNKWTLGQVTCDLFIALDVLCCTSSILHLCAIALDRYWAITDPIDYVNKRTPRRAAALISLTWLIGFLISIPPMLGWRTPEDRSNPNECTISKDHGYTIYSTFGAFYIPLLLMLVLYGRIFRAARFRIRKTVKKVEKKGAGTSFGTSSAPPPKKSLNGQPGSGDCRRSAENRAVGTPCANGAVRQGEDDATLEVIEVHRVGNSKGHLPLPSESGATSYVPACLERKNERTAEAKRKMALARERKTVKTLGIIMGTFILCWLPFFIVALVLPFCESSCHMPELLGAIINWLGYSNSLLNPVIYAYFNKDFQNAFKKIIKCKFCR

Rattus norvegicus [10] = assay: […] decrease in the accumulation of DOPA (3,4-dihydroxyphenylalanine) in rat limbic brain;Inactive at 50 uM/Kg; format: functional, organism-based; summary of the method: as §3
Rattus norvegicus [11] = species: Rattus norvegicus; assay: post-synaptic activity was determined by locomotor activity (LMA) in reserpine pretreated rats and no. of counts/30 min was reported (***p<0.005); format: functional
D(2) dopamine receptor [12] = target: T1, D(2) dopamine receptor
[13] = target: T2, 5-hydroxytryptamine receptor 1D; assay: In vitro binding affinity towards 5-hydroxytryptamine 1D receptor alpha by using [3H]5-HT as radioligand
D(2) dopamine receptor [14] = target: T1, D(2) dopamine receptor; assay: In vitro binding affinity towards Dopamine receptor D2 by using [3H]spiperone as radioligand
[15] = Oral bioavailability in rat; format: ADME, organism-based; conditions: in vivo
Summary of the method: (§4)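 Rats with arterial catheters, dosed 24 h after surgery. Dosing po by gavage after 18 h fast, or iv; doses 25 µmol/kg po and 5 µmol/kg iv. Blood sampled 5 min–12 h and analysed by GC-MS after dichloromethane extraction at pH 11, in duplicate. Bioavailability from po/iv AUC ratio; half-life estimated graphically from the elimination phase after oral dosing.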

[16] = Plasma clearance was determined for the compound in rats; format: ADME, organism-based; conditions: rat; summary of the method: as §4
[17] = Plasma half life was determined in rats; format: ADME, organism-based; conditions: rat; summary of the method: as §4
Rattus norvegicus [18] = assay: […] decrease in the accumulation of DOPA (3,4-dihydroxyphenylalanine) in rat limbic brain; partial response at 50 uM/Kg; format: functional, organism-based; summary of the method: as §3
Rattus norvegicus [19] = assay: […] decrease in the accumulation of DOPA (3,4-dihydroxyphenylalanine) in rat striatal brain; partial response at 50 uM/Kg; format: functional, organism-based; summary of the method: as §3
Rattus norvegicus [20] = species: Rattus norvegicus; assay: […] decrease in the accumulation of 5-HTP (5-Hydroxytryptophan) in rat hemispheral brain; format: functional; summary of the method: as §3
Rattus norvegicus [21] = assay: […] decrease in the accumulation of DOPA (3,4-dihydroxyphenylalanine) in rat hemispheral brain; partial response at 50 uM/Kg; format: functional, organism-based; summary of the method: as §3
Rattus norvegicus [22] = assay: behavioral syndrome(flat body posture and forepaw treading) at 0.25 µmol/kg
Rattus norvegicus [23] = assay: […] decrease in the accumulation of 5-HTP (5-Hydroxytryptophan) in non pretreated rat limbic brain at dose 0.25 umol/kg; format: functional; design: scale not given: the % may be the effect or the level left
Summary of the method: (§5)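 Male Sprague-Dawley rats (200–300 g) without reserpine. Test drug sc, or po by gavage after 18 h fast. NSD 1015 decarboxylase inhibition before decapitation. DOPA and 5-HTP in limbic and striatal regions measured by HPLC-electrochemical detection. Results given as percent of saline controls, mean ± SEM, n = 16 controls and 4 treated.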

Rattus norvegicus [24] = assay: […] decrease in the accumulation of DOPA (3,4-dihydroxyphenylalanine) in non pretreated rat striatal brain at dose 0.25 umol/kg; format: functional; design: scale not given: the % may be the effect or the level left; summary of the method: as §5
Rattus norvegicus [25] = assay: behavioral syndrome(flat body posture and forepaw treading) at 0.25 umol/Kg
Rattus norvegicus [26] = species: Rattus norvegicus; assay: […] decrease in the accumulation of 5-HTP (5-Hydroxytryptophan) in rat striatal brain; format: functional; summary of the method: as §3
Rattus norvegicus [27] = assay: […] decrease in the accumulation of DOPA (3,4-dihydroxyphenylalanine) in non pretreated rat limbic brain at dose 0.25 umol/kg; format: functional; design: scale not given: the % may be the effect or the level left; summary of the method: as §5
Rattus norvegicus [28] = species: Rattus norvegicus; assay: post-synaptic activity was determined by locomotor activity (LMA) in Non pretreated rats; format: functional
Summary of the method: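 Nonpretreated male Sprague-Dawley rats; test drug sc in the neck or po by gavage, n = 4. Placed singly in photocell motility meters immediately after dosing; activity recorded for 30 min. Results expressed as percent of saline controls.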

Rattus norvegicus [29] = assay: […] decrease in the accumulation of 5-HTP (5-Hydroxytryptophan) in non pretreated rat striatal brain at dose 0.25 umol/kg; format: functional; design: scale not given: the % may be the effect or the level left; summary of the method: as §5

SMILES | Ki (D(3) dopamine receptor) [nM] | Ki [5] [nM] | No. of rats displaying DA syndrome (Rattus norvegicus [6]) | Ki [9] [nM] | Ki (D(2) dopamine receptor [12]) [nM] | Ki [13] [nM] | Ki (D(2) dopamine receptor [14]) [nM] | bioavailability [15] [%] | half-life [17] [h] | ED50 (Rattus norvegicus [18]) | ED50 (Rattus norvegicus [19]) | ED50 (Rattus norvegicus [20]) [µmol/kg] | ED50 (Rattus norvegicus [21]) | further results
CCCN[C@@H]1CCc2ccc(OS(=O)(=O)C(F)(F)F)cc2C1.Cl | 359 | 340 | 4 | 222 | – | – | – | – | – | – | – | – | – | Ki (D(2) dopamine receptor [1]): 50 nM; ED50 (Rattus norvegicus [2]): Weak activity; ED50 (Rattus norvegicus [3]): inactive; Ki [4]: 125 nM; ED50 (Rattus norvegicus [7]): inactive; ED50 (Rattus norvegicus [8]): Weak activity; ED50 (Rattus norvegicus [10]): inactive; Counts/30 min (Rattus norvegicus [11]): 2153
CCCNC1CCc2cccc(OS(=O)(=O)C(F)(F)F)c2C1 (racemic) | 691 | – | – | 2.8 | 108 | 15 | > 413 | – | – | – | – | – | – | –
CCCN(CCC)C1CCc2cccc(OS(=O)(=O)C(F)(F)F)c2C1 (racemic) | 273 | 127 | – | 0.8 | 62 | 12 | > 413 | 11.2 | 1.5 | Weak activity | Weak activity | 13.8 | Weak activity | clearance [16]: 57 mL/min/kg
CCCN(CCC)[C@@H]1CCc2cccc(O)c2C1 | – | – | 0 | 0.5 | – | – | – | 2.4 | 1.2 | Weak activity | Weak activity | 0.05 | Weak activity | No. of rats with 5-HT syndrome (Rattus norvegicus [22]): 4; Control (Rattus norvegicus [23]): 50%; Control (Rattus norvegicus [24]): 80%; No. of rats with 5-HT syndrome (Rattus norvegicus [25]): 4; ED50 (Rattus norvegicus [26]): 0.047 µmol/kg; Control (Rattus norvegicus [27]): 94%; Locomotor activity (% of saline control) (Rattus norvegicus [28]): 64%; Control (Rattus norvegicus [29]): 48%
